Measurements collected from several papers.
Compare with care: the assays were run in different laboratories.
Cell line: NCI-H460
Effect on: cell growth or viability

SMILES	assay	conditions	measurement	result
COc1ccc(NC(=O)Nc2ccc(-c3cn(Cc4ccc(Br)cc4)nn3)cc2)cc1	CCK-8	50 µM, 72 h	viability	86.6%
N#Cc1ccc(-c2cc(COc3cc(=O)oc4ccccc34)on2)cc1	MTS	72 h	IC50	> 100 µM
CCCCCCCCCCCCCCCCCCOc1ccc(CC(=O)OCC[N+]2(C)CCOCC2)cc1	SRB	10 µM	inhibition	0.33%
FC(F)(F)c1ccc(-c2cc(CNc3cccc4cccnc34)on2)cc1	MTS	72 h	IC50	> 100 µM
CCCCCCCCCCCCCCCCCCOc1ccccc1CC(=O)OCC[N+]1(C)CCCCC1	SRB	10 µM	inhibition	37.8%
O=c1cc(OCc2cc(-c3ccccn3)no2)c2ccccc2o1	MTS	72 h	IC50	> 100 µM
COc1ccc(NC(=O)Nc2cccc(-c3cn(Cc4ccc(Cl)cc4)nn3)c2)cc1	CCK-8	50 µM, 72 h	viability	104%
O=C(CSc1nc2ccccc2s1)N/N=C/c1ccc(OCC(=O)Nc2ccc(Br)cc2)cc1	MTS	72 h	IC50	14 µM
CCCCCCCCCCCCCCCCCCOc1ccccc1CC(=O)OCC[N+]1(C)CCCC1	SRB	10 µM	inhibition	72.5%
c1ccc(-c2cc(CNc3cccc4cccnc34)on2)nc1	MTS	72 h	IC50	> 100 µM
O=C(CSc1nc2ccccc2s1)N/N=C/c1ccc(OCC(=O)Nc2ccc([N+](=O)[O-])cc2)cc1	MTS	72 h	IC50	> 100 µM
CCCCCCCCCCCCCCCCCCOc1ccccc1CC(=O)OCC[N+]1(C)CCOCC1	SRB	10 µM	inhibition	30.8%
COc1ccc(NC(=O)Nc2cccc(-c3cn(Cc4cccc(Cl)c4)nn3)c2)cc1	CCK-8	50 µM, 72 h	viability	105%
CCCCCCCCCCCCCCCCCCOc1cccc(CC(=O)OCC[N+]2(C)CCOCC2)c1	SRB	10 µM	inhibition	1%
O=C(Nc1ccc(Cl)cc1)Nc1cccc(-c2cn(Cc3cccc(Br)c3)nn2)c1	CCK-8	50 µM, 72 h	viability	88.2%
Cc1nc(NC(=O)N2CCC[C@H]2C(N)=O)sc1-c1ccnc(C(C)(C)C(F)(F)F)c1	ATP luminescence	5 days	EC50	35.1 µM
COc1ccc(NC(=O)Nc2ccc(-c3cn(Cc4ccc(Cl)cc4)nn3)cc2)cc1	CCK-8	50 µM, 72 h	viability	86.8%
CCCCCCCCCCCCCCCCCCOc1ccc(CC(=O)OCC[N+]2(C)CCCC2)cc1	SRB	10 µM	inhibition	0.31%
N#Cc1ccc(-c2cc(COc3cc(C(F)(F)F)nc4ccccc34)on2)cc1	MTS	72 h	IC50	> 100 µM
COc1ccc(NC(=O)Nc2cccc(-c3cn(Cc4ccccc4C)nn3)c2)cc1	CCK-8	50 µM, 72 h	viability	80.7%
c1ccc(-c2cc(CNc3cccc4cccnc34)on2)cc1	MTS	72 h	IC50	> 100 µM
COc1ccc(NC(=O)NCc2cn(Cc3ccccc3C)nn2)cc1	CCK-8	50 µM, 72 h	viability	106%
O=c1cc(OCc2cc(-c3ccccc3)no2)c2ccccc2o1	MTS	72 h	IC50	> 100 µM
CCCCCCCCCCCCCCCCCCOc1ccc(CC(=O)OCCC[N+](C)(C)C)cc1	SRB	10 µM	inhibition	26.7%
FC(F)(F)c1cc(OCc2cc(-c3ccccc3)no2)c2ccccc2n1	MTS	72 h	IC50	> 100 µM
COc1ccc(NC(=O)Nc2ccc(-c3cn(Cc4ccc(C)cc4)nn3)cc2)cc1	CCK-8	50 µM, 72 h	viability	83.2%
CCCCCCCCCCCCCCCCCCOc1ccccc1CC(=O)OCC[N+](C)(C)C	SRB	10 µM	inhibition	86.5%
